According to ChEMBL document CHEMBL4316604, “Discovery of Isaindigotone Derivatives as Novel Bloom's Syndrome Protein (BLM) Helicase Inhibitors That Disrupt the BLM/DNA Interactions and Regulate the Homologous Recombination Repair” (J Med Chem, 2019):
Calls of active or inactive are those of the source. The calls are words filed in the database; no cut-off is given here.

How the values were obtained:
[1] = biological target: T1, RecQ-like DNA helicase BLM (Homo sapiens, UniProt P54132); assay: Inhibition of His-tagged BLM (unknown origin) expressed in Escherichia coli BL21 (DE3) assessed as reduction in BLM helicase unwinding activity at 1 uM using 5'-biotin labeled forked-DNA as substrate after 1 hr by PAGE analysis
How it was run: (§1)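 BLM642-1296 (His-tagged, E. coli BL21(DE3)) preincubated with ligand (1.0, 10, 50 μM; ≤1% DMSO) for 1 h at 4 °C. Reaction: 8 nM annealed 5′-biotin duplex forked DNA, 32 nM BLM, 2 mM ATP, 0.1% BSA, 1 h.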

[2] = biological target: T1, RecQ-like DNA helicase BLM; assay: Inhibition of His-tagged BLM (unknown origin) expressed in Escherichia coli BL21 (DE3) assessed as reduction in BLM helicase unwinding activity at 50 uM using 5'-biotin labeled forked-DNA as substrate after 1 hr by PAGE analysis; how it was run: as §1
[3] = biological target: T1, RecQ-like DNA helicase BLM; assay: Inhibition of His-tagged BLM (unknown origin) expressed in Escherichia coli BL21 (DE3) assessed as reduction in BLM helicase unwinding activity at 10 uM using 5'-biotin labeled forked-DNA as substrate after 1 hr by PAGE analysis; how it was run: as §1
[4] = biological target: T1, RecQ-like DNA helicase BLM; conditions: 50 uM
[5] = biological target: T1, RecQ-like DNA helicase BLM; assay: Inhibition of BLM in human HCT116 cells assessed as induction of HRR up-regulation after 24 hrs by GFP-based flow cytometry; type: cell-based
How it was run: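 HCT116 cells (2×10^5) co-transfected with DR-GFP HRR reporter and I-SceI plasmid; 24 h later treated with 0–2 μM ligand (reference 0–50 μM); BLM siRNA knockdown where stated. GFP-positive cells counted by flow cytometry and normalised to untreated; triplicate, mean ± SD.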

T1 sequence (P54132 whole entry): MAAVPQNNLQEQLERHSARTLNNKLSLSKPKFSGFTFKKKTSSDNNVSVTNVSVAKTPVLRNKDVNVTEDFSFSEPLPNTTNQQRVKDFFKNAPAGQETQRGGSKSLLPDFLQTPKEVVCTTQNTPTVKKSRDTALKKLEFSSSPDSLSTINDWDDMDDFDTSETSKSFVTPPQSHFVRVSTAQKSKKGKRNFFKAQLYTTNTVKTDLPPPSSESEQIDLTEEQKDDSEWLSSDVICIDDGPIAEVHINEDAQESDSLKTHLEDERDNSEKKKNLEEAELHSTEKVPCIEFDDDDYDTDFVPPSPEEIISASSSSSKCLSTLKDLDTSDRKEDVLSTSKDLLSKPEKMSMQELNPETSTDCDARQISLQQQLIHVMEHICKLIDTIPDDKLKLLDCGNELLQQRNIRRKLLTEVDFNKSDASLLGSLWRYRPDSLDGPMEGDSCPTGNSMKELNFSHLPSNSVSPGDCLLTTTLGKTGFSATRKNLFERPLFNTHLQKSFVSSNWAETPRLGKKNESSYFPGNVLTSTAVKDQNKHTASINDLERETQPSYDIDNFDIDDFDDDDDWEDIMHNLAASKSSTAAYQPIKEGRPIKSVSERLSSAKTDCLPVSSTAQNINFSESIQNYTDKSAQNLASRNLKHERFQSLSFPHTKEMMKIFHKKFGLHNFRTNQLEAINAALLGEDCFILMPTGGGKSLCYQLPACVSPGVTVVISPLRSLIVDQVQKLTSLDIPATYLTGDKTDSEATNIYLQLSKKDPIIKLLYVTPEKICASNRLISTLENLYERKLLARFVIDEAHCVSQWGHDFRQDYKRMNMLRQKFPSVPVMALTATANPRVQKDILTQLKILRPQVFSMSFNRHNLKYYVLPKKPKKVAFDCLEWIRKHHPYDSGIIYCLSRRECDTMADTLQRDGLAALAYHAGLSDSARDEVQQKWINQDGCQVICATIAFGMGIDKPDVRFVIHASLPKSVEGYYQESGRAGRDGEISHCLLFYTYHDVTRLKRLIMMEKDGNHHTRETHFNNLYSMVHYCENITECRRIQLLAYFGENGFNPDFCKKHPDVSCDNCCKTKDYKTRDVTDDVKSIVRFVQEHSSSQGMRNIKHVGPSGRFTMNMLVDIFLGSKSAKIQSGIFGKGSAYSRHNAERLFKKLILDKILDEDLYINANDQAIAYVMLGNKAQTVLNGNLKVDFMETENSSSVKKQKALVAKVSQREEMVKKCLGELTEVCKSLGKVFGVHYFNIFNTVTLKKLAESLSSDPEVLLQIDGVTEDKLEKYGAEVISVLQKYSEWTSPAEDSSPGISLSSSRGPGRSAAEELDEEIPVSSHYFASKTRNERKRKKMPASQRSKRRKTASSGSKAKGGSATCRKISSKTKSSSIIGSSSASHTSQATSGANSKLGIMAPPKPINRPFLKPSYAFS

| Compound | inhibition [1] | inhibition [2] | inhibition [3] | inhibition [4] | EC [5] |
| --- | --- | --- | --- | --- | --- |
| CCN(CC)CCCNc1cc2nc3n(c(=O)c2cc1F)CC/C3=C\c1ccc(CC(C)C)cc1 | Active | Active | Active |  |  |
| O=C(Nc1ccc(F)c(C(F)(F)F)c1)Nc1nnc(-c2ccncc2)s1 | Active | Active | Active | inactive | 50 µM |
| CCN(CC)CCCNc1cc2nc3n(c(=O)c2cc1F)CC/C3=C\c1ccc(C(F)(F)F)cc1 | Active | Active | Active |  |  |
| CCN(CC)CCCNc1cc2nc3n(c(=O)c2cc1F)CC/C3=C\c1ccc(C(C)(C)C)cc1 | Active | Active | Active |  |  |
